Measurements from publication PMC6357737 (Science Advances, 2019).
pIC50: −log10 of the molar value.

How the values were obtained:
CRY1 = CRY1 (Mus musculus, UniProt P97784); assay: CRY1 degradation assay; format: cell-based; details: CRY1-LUC HEK293 cells, 24 h
CLK2 = CLK2 (Homo sapiens, UniProt P49760); assay: In vitro CLK2 kinase assay; format: biochemical
[1] = test system: 59 kinases from a variety of classes; assay: Kinase profiling, panel of 60 kinases; format: biochemical; details: 5 μM
[2] = test system: MLL-AF9 tissues (spleen and bone marrow explants); format: cell-based, mouse; details: MLL-AF9 tissues relative to the control
Procedure, shortened: (§1)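 Explants: spleen and bone marrow from transplant mice. MLL-AF9 leukemia cells derived from Per2::Luc bone marrow were serially transplanted into nonreporter C57BL/6J mice. Controls were C57BL/6J recipients of Per2::Luc bone marrow, used 3 months later. Tissue was cultured in luciferin explant medium with compound (0.24% DMSO final). Luminescence was read every 30 min for 5 days, first day excluded. Period was curve-fitted; intensity was averaged over the run. MLL-AF9 n = 11; control n = 10 to 20.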

BMAL1 S90 = BMAL1 S90 phosphorylation immunoblot in NIH-3T3 cells; format: cell-based, mouse; details: 10 μM, different times
Procedure, shortened: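 NIH-3T3 cells were exposed to 10 μM test compound for varying times. Lysates were immunoprecipitated with anti-BMAL1 antibody, then immunoblotted with anti-P-BMAL1-S90 and anti-BMAL1 antibodies. Protein was quantified by Bradford.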

CKIδ = CKIδ (Homo sapiens, UniProt P48730); assay: In vitro CKIδ kinase assay; format: biochemical
Sequence of CKIδ (P48730 whole entry, species assumed): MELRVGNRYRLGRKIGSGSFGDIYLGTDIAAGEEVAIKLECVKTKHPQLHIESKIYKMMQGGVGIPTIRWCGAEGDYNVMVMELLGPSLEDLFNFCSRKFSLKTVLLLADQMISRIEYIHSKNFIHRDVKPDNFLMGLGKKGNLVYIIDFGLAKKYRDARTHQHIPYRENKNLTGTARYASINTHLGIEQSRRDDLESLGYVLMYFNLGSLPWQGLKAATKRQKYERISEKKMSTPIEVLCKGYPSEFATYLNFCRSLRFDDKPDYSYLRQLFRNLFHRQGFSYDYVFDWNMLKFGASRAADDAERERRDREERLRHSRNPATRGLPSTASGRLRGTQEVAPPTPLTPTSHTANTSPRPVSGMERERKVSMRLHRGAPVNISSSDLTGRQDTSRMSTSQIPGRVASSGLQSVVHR

A498 = assay: Proliferation assay of RCC line A498; format: cell-based, human; details: A498, 2 days
Procedure, shortened: (§2)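 Lines were kept in RPMI-1640/10% FBS and plated 1 day before treatment. Seeding per well: Caki-2 and A704 at 2.0 × 10^4; 786-O, A498, 769-P and ACHN at 1.0 × 10^4; RCC4+vec at 0.7 × 10^4; RCC4+VHL at 0.8 × 10^4. Two days after dosing, cells were stained with Hoechst 33342 (2 μg/ml, 1 h) and counted by imaging.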

CK2 [3] = target: T1, CK2 (Homo sapiens, UniProt P19784+P68400); assay: Cellular CK2 activity, anti-phospho CK2 substrate immunoblot, U2OS; format: cell-based; details: U2OS cells, 24 hours, concentrations similar to those that affected circadian period
T1 sequence (P68400 whole entry): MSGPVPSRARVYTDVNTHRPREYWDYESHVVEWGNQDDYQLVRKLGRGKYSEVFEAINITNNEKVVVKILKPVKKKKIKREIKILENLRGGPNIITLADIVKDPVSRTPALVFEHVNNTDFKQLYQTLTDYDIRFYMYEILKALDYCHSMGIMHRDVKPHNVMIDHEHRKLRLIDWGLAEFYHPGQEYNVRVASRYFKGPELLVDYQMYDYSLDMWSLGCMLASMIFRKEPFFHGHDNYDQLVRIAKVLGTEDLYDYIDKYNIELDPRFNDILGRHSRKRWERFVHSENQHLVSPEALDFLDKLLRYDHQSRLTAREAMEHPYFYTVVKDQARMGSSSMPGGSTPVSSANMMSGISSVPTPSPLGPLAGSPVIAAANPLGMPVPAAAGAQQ
T1 sequence (P19784 whole entry): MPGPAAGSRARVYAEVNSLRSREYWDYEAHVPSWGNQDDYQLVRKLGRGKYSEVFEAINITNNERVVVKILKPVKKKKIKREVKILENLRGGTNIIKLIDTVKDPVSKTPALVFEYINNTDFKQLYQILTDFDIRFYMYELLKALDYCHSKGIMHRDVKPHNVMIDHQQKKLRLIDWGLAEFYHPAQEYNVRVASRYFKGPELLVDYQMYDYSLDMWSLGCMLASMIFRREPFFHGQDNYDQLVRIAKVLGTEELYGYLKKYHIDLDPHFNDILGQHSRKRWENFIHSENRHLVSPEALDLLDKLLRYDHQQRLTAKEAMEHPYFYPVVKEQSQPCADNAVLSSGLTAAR
T1 sequence (P67870 whole entry partner): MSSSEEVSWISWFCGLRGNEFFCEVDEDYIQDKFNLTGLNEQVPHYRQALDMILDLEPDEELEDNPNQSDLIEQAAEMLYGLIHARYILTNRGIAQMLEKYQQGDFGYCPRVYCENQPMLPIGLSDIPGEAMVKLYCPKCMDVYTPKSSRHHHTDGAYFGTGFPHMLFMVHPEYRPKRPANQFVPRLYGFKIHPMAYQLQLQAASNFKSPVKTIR

Per2-dLuc U2OS cells = assay: Cell-based circadian assay, Per2-dLuc reporter; set-up: species or system human
PER2 = assay: Phosphoproteomics of Flag-tagged PER2 in HEK293T cells; format: cell-based, mouse; details: full-length PER2, 8 μM, 24 h (table S1)
Procedure, shortened: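 HEK293T cells were reverse-transfected (Lipofectamine 2000) with C-terminal 3XFlag-tagged mouse PER2 plus CK2α. After 24 h, they received 0 or 8 μM compound for 24 h. Lysis was in 1% NP-40 buffer (pH 8.0) with phosphatase inhibitors, followed by anti-Flag immunoprecipitation and LC-MS/MS after four-protease digestion. Phosphorylation was expressed as phosphopeptide/total peptide spectra, and the effect as the treated/control ratio.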

[4] = test system: lung explants from Per2::Luc mice; assay: Circadian rhythms in lung explants; format: cell-based, mouse
Procedure, shortened: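 Lung pieces from Per2::Luc knock-in mice were cultured in luciferin-containing explant medium with compound (final 0.24% DMSO). Luminescence was recorded every 30 min for 5 days, excluding the first day. Period was derived by curve fitting.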

786-O = assay: Proliferation assay of RCC line 786-O; format: cell-based, human; details: 2 days
Procedure, shortened: as §2

RCC4+VHL = assay: Proliferation assay of RCC line RCC4+VHL; format: cell-based, human; details: 2 days
Procedure, shortened: as §2

Caki-2 = assay: Proliferation assay of RCC line Caki-2; format: cell-based, human; details: Caki-2, 2 days
Procedure, shortened: as §2

CKIα = CKIα (Homo sapiens, UniProt P48729); assay: In vitro CKIα kinase assay; format: biochemical
Sequence of CKIα (P48729 whole entry, species assumed): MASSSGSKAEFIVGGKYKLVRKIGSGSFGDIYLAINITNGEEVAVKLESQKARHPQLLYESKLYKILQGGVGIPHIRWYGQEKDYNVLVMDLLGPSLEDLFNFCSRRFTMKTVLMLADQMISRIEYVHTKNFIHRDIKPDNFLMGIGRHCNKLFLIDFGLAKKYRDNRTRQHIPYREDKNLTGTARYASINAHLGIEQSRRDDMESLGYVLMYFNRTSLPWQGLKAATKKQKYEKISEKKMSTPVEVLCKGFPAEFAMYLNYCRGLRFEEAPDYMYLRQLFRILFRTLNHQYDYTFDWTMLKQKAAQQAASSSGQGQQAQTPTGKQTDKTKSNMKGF

A704 = assay: Proliferation assay of RCC line A704; format: cell-based, human; details: A704, 2 days
Procedure, shortened: as §2

OCI-AML3 = assay: Proliferation assay of OCI-AML3 cells; format: cell-based, human; details: OCI-AML3, 4 days
Procedure, shortened: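 OCI-AML3 cells were kept in MEM alpha/20% FBS, plated at 1.0 × 10^4 per well with compound, and incubated at 37°C for 4 days. Viability was read with Cell Counting Kit-8.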

[5] = target: recombinant CK2 (α2β2 tetramer) (Homo sapiens, UniProt P68400); format: binding; details: recombinant CK2, agarose-conjugated GO457, immunoblot
Sequence of recombinant CK2 (α2β2 tetramer) (P68400 whole entry): as the sequence (P68400 whole entry) above
Sequence of recombinant CK2 (α2β2 tetramer) (P67870 whole entry partner): as the sequence (P67870 whole entry partner) above

[6] = test system: control spleen and bone marrow explants; assay: Per2::Luc rhythms in control spleen and bone marrow explants; format: cell-based, mouse
Procedure, shortened: as §1

[7] = test system: LSK hematopoietic progenitor cells; assay: Proliferation assay of LSK hematopoietic progenitor cells; format: cell-based, mouse; details: LSK hematopoietic progenitor cells (normal counterpart), 2 days
Procedure, shortened: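 LSK progenitors were maintained in StemSpan with SCF and TPO (100 ng/ml each). Cells were plated at 1.0 × 10^4 per well with compound, held at 37°C for 2 days, then counted by flow cytometry.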

[8] = test system: Per2 knockout cells differentiated from ES cells; assay: Circadian assay in Per2 knockout cells differentiated from Bmal1-Luc ES cells; format: cell-based, mouse
Procedure, shortened: (§3)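 ES cells were kept on feeder fibroblasts; Per2 was disrupted by CRISPR-Cas9 in Bmal1-Luc ES cells. Embryoid bodies formed over 2 days in low-attachment wells, then grew 26 days on gelatin. On day 28, cells got 100 nM dexamethasone for 1 h, then 0.2 mM luciferin with compound. Luminescence was integrated 1 min every 20 min; period came from sine-wave fitting. Replicates: Per2::LucSV n = 4; Per2 knockout versus wild-type n = 3 to 4.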

CK2 [9] = target: T1, CK2; assay: Cellular CK2 activity, anti-phospho CK2 substrate immunoblot, HEK293T; format: cell-based; details: HEK293T cells, 24 hours, various concentrations
PKA (protein kinase A) = assay: Anti-phospho PKA substrate immunoblot, HEK293T; format: cell-based, human; details: HEK293T cells, 24 hours
Procedure, shortened: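 HEK293T cells exposed to a range of test compound concentrations for 24 hours. Lysates were immunoblotted with anti-phospho CK2 substrate antibody, then the membrane was reprobed with anti-phospho PKA substrate and anti-β-actin antibodies.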

CK2 [10] = target: CK2 (Homo sapiens, UniProt P68400); assay: biochemical
Sequence of CK2 (Homo sapiens, UniProt P68400) (P68400 whole entry): as the sequence (P68400 whole entry) above
Sequence of CK2 (Homo sapiens, UniProt P68400) (P67870 whole entry partner): as the sequence (P67870 whole entry partner) above

ACHN = assay: Proliferation assay of RCC line ACHN; format: cell-based, human; details: 2 days
Procedure, shortened: as §2

MLL-AF9 leukemia cells = assay: Proliferation assay of MLL-AF9 leukemia cells; format: cell-based; details: mouse MLL-AF9 leukemia cells, 2 days
Procedure, shortened: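 GFP-positive MLL-AF9 leukemia cells were taken from leukemic mouse bone marrow and kept in IMDM/10% FBS with SCF 20 ng/ml and mIL-3, mIL-6 and GM-CSF at 10 ng/ml each. Cells were plated at 2.0 × 10^4 per well with compound, incubated at 37°C for 2 days, then counted by flow cytometry.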

[11] = test system: CK2α (CSNK2A1), CK2α′ (CSNK2A2), CK2β (CSNK2B), and GSK-3β (GSK3B); format: binding, human; details: U2OS cell lysate, 50 μM free compound
Procedure, shortened: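 Unsynchronized confluent U2OS cells (1.6 × 10^8) were Dounce-homogenized in MOPS/EGTA/MgCl2/DTT buffer (pH 7.2) and sonicated. NP-40 was added to 0.5%, and the extract was cleared at 14,000g. Halves were preincubated with 0 or 50 μM free compound (0.5% DMSO) at 4°C for 30 min, then with the agarose-conjugated probe for 1 h. Bound proteins were in-gel digested for nanoLC-MS/MS; two independent experiments.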

PIM2 = PIM2 (Homo sapiens, UniProt Q9P1W9); assay: In vitro PIM2 kinase assay; format: biochemical
Sequence of PIM2 (Q9P1W9 whole entry): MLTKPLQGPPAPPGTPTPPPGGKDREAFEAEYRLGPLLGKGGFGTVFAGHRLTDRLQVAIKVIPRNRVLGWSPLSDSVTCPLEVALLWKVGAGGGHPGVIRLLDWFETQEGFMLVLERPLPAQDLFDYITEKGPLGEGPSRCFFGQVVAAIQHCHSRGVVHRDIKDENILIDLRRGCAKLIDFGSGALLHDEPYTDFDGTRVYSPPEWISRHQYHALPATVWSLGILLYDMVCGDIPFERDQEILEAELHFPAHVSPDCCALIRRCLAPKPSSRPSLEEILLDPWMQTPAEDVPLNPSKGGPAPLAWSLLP
Procedure, shortened: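 Kinase-Glo assay measuring remaining ATP. Compound was added (final 5% DMSO) and reactions were started with ATP (final 3 μM). PIM2 ran at 30°C for 3 h. The CK2 comparator used CK2 (1.5 ng/μl) with 50 μM substrate peptide in 40 mM tris, 10 mM MgCl2, 0.5 mM DTT, 150 mM NaCl, pH 7.5, at 37°C for 1.5 h.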

769-P = assay: Proliferation assay of RCC line 769-P; format: cell-based, human; details: 2 days
Procedure, shortened: as §2

Bmal1-dLuc U2OS cells = assay: Cell-based circadian assay, Bmal1-dLuc reporter; set-up: species or system human
Procedure, shortened: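 Stable U2OS Bmal1-dLuc cells were seeded at 3000 per well in DMEM/10% FBS. After 2 days, B27/HEPES explant medium with 0.2 or 1 mM luciferin (pH 7.2) was added, plus compound (final 0.7% DMSO). Luminescence was read every 100 min for 5 days, first day excluded. Period came from curve fitting; intensity was averaged over the run; n = 4. LogEC50 was from sigmoidal fits of threefold 12-point series.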

[12] = test system: cells differentiated from Per2::LucSV knock-in ES cells; assay: Circadian assay in differentiated ES cells; format: cell-based, mouse
Procedure, shortened: as §3

GSK-3β = GSK-3β (Homo sapiens, UniProt P49841); assay: Kinase profiling; format: biochemical; details: 5 μM
Sequence of GSK-3β (P49841 whole entry): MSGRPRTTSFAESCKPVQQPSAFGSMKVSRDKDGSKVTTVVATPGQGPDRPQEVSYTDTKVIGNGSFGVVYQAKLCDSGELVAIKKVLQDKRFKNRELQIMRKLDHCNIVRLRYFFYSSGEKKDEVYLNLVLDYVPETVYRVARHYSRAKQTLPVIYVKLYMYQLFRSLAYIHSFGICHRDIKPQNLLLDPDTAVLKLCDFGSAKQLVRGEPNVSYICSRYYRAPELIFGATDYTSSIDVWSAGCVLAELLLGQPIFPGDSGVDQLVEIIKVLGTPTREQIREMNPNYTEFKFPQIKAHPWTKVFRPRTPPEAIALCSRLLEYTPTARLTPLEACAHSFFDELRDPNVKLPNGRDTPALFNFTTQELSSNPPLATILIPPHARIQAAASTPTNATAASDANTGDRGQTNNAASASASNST

RCC4+vec = assay: Proliferation assay of RCC line RCC4+vec; format: cell-based, human; details: 2 days
Procedure, shortened: as §2

Sequence of CRY1 (P97784 whole entry): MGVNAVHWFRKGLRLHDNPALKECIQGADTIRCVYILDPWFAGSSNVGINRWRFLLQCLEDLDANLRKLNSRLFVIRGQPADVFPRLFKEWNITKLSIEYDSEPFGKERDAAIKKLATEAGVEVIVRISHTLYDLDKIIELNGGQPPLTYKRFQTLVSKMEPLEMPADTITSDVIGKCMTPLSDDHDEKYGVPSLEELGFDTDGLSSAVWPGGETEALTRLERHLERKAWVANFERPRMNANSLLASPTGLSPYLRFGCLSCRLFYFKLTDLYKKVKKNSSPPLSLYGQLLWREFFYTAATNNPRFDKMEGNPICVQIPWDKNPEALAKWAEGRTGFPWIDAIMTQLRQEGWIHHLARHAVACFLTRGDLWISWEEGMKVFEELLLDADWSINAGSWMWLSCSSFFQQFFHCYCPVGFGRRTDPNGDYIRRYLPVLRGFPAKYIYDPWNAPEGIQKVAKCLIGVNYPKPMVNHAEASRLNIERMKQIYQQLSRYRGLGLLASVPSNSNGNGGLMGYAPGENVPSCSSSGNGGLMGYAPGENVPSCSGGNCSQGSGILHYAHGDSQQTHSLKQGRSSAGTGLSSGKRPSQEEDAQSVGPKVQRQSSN
Sequence of CLK2 (P49760 whole entry): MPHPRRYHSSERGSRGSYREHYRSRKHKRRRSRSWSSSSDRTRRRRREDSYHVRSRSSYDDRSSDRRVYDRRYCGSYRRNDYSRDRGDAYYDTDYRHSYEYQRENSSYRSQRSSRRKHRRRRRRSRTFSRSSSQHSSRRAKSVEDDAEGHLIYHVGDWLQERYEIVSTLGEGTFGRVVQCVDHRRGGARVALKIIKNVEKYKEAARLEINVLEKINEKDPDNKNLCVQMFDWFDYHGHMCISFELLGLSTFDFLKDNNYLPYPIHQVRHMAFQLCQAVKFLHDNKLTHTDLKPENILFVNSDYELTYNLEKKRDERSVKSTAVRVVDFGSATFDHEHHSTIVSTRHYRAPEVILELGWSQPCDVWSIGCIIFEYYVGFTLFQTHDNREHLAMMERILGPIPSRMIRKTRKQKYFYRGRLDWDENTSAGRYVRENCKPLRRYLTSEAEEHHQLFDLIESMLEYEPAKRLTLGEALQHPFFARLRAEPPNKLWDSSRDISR

COc1cc(/C=N/n2c(SC)nnc2-c2ccccc2)c(Br)cc1O [GO289]
CRY1 stabilization in cell-based degradation assay (CRY1): no stabilization of CRY1
pIC50 (CLK2): < 4.30
Effect on the activity of 59 kinases [1]: only a moderate or minor effect
Luminescence intensity of Per2::Luc reporter [2]: severe reduction in luminescence
BMAL1 S90 phosphorylation (immunoblot) (BMAL1 S90): down-regulation
Effect on CKIδ activity in vitro (CKIδ): minor effects
Cell growth (A498): strongly inhibited
Cellular CK2 activity (anti-phospho CK2 substrate antibody) (CK2 [3]): Inhibition of cellular CK2 activity
Effect on circadian period (Per2-dLuc U2OS cells): dose-dependent lengthening of circadian period
Phosphorylation of PER2 T12/S13 and S53 (previously reported CK2 sites) (PER2): either unchanged or up-regulated
Effect on circadian period [4]: lengthened periods
Cell growth (786-O): less affected
Cell growth (RCC4+VHL): less affected
Cell growth (Caki-2): strongly inhibited
Effect on CKIα activity in vitro (CKIα): minor effects
Cell growth (A704): less affected
Cell growth (OCI-AML3): sensitive to GO289
Competition of CK2 interaction with affinity probe [5]: blocked by increasing concentrations of free GO289
Effect on circadian period [6]: lengthened circadian period
Cell growth [7]: much less affected
Period lengthening of Bmal1-Luc rhythms in Per2 knockout vs wild-type cells [8]: slightly enhanced
Phosphorylation of CK2 substrates (anti-phospho CK2 substrate antibody) (CK2 [9]): reduced by GO289 in a dose-dependent manner
Signal of anti-phospho PKA substrate antibody (PKA (protein kinase A)): not affected by GO289
pIC50 (CK2 [10]): 8.15
Cell growth (ACHN): less affected
Cell growth (MLL-AF9 leukemia cells): significantly reduced growth
Competition of protein interactions with affinity probe [11]: blocked by free GO289
pIC50 (PIM2): 4.89
IC50 ratio against CK2 over PIM family kinase (PIM2) (PIM2; PIM2 IC50 relative to CK2 IC50): > 1000
Cell growth (769-P): strongly inhibited
Effect on circadian period (Bmal1-dLuc U2OS cells): dose-dependent lengthening of circadian period
Effect on luminescence (reporter signal intensity) (Bmal1-dLuc U2OS cells; vs DMSO control): little effect on luminescence
Lengthening of circadian period (Bmal1-dLuc U2OS cells; vs DMSO control): more than 12 hours
Effect on circadian period [12]: lengthened periods
Effect on GSK-3β activity (GSK-3β): minor effect
Cell growth (RCC4+vec): less affected

COc1cc(/C(C)=N/n2c(SC)nnc2-c2ccccc2)c(Br)cc1O [compound 27]
CK2 inhibitory activity in vitro (CK2 [10]; in vitro CK2 kinase assay (fig. S5)): complete loss of CK2 inhibition

Cc1cc2sc(NC(=O)Cc3ccccc3)nc2cc1Cl [LH846, reference compound]
Phosphorylation of CK2 substrates (anti-phospho CK2 substrate antibody) (CK2 [9]): neither the CKIδ inhibitor LH846 nor the GSK-3 inhibitor CHIR-99021 altered the CK2-specific phosphorylation pattern

O=C(O)c1ccc2c(c1)nc(Nc1cccc(Cl)c1)c1ccncc12 [CX-4945, reference compound]
Cell growth (Caki-2): inhibited growth
Cell growth (A704): less of an effect
Cell growth (ACHN): less of an effect
Effect on luminescence (reporter signal intensity) (Bmal1-dLuc U2OS cells; vs DMSO control): severe reduction in luminescence

CN(C)c1nc2c(Br)c(Br)c(Br)c(Br)c2[nH]1 [DMAT, reference compound]
Effect on luminescence (reporter signal intensity) (Bmal1-dLuc U2OS cells; vs DMSO control): severe reduction in luminescence
